Measurements gathered from unrelated publications.
Protocols differ between the studies behind these lines.
Target: Ribosomal protein S6 kinase beta-1 (RPS6KB1, Homo sapiens, UniProt P23443)

| SMILES | observed | mode | technique | concentration | quantity | result |
| --- | --- | --- | --- | --- | --- | --- |
| CN(c1ncccc1CNc1nc(Nc2ccc3c(c2)CC(=O)N3)ncc1C(F)(F)F)S(C)(=O)=O | enzyme activity | inhibitor | – | 1 µM | inhibition | 26.4% |
| O=C1NC(=O)c2cc(Nc3ccc(F)cc3)c(Nc3ccc(F)cc3)cc21 | cell-free assay | – | – | 0.5 µM | remaining signal | 95.5% |
| Cc1ccc(NC(=O)c2ccc(C)c(C(F)(F)F)c2)cc1C#Cc1nn(C2CCC(O)CC2)c2ncnc(N)c12 (stereo not shown) | cell-free assay | – | – | 10 µM | remaining signal | 33% |
| CSc1cccnc1N1CCN(Cc2nc3ccccc3[nH]2)CC1 | cell-free assay | – | competition with immobilised ligand | 1 µM | remaining binding | 87% |
| N#CCCc1ccc2c(c1)-c1[nH]c3ccc([N+](=O)[O-])cc3c1CC(=O)N2 | cell-free assay | – | – | 0.5 µM | remaining signal | 98% |
| COc1cc2ncnc(Nc3ccc(Oc4ccccc4)c(C)c3C)c2cc1OC | enzyme activity | inhibitor | – | 1 µM | inhibition | -3% |
| CC/C(=N\NC(=O)NCc1cccc(O)c1)c1ccc(O)c(C)c1O | enzyme activity | inhibitor | – | 0.1 µM | inhibition | 77.8% |
| CC(C)c1ccc(NC(=O)c2cccs2)c(-c2nc3ccccc3[nH]c2=O)c1 | enzyme activity | inhibitor | – | 1 µM | activity vs control | 93% |
| CC(=O)c1c(NS(C)(=O)=O)c2cc(-c3ccc(Cl)cc3)c(-c3ccc(Cl)cc3Cl)nc2n(C)c1=O | cell-free assay | – | competition with immobilised ligand | 1 µM | remaining binding | 95% |
| COc1ccc(COc2ccc(Cc3cnc(N)nc3N)cc2OC)cc1 | cell-free assay | – | – | 0.5 µM | remaining signal | 89.5% |
| Nc1ncnc2occ(-c3ccc(NC(=O)Nc4cc(C(F)(F)F)ccc4F)cc3)c12 | cell-free assay | inhibitor | – | 20 µM | remaining signal | 0.1% |
| CNCc1ccccc1-c1csc([C@@H](C)Nc2nc(C)nc3cc(OC)c(OC)cc23)c1 | cell-free assay | – | competition with immobilised ligand | 1 µM | remaining binding | 86% |
| Cc1ccc(-n2nc(C(C)(C)C)cc2NC(=O)Nc2ccc(OCCN3CCOCC3)c3ccccc23)cc1 | enzyme activity | inhibitor | – | 10 µM | inhibition | 39% |
| CCOCCn1cc(C(=O)Nc2ccc(-n3nc(-c4cccnc4)cc3C(F)(F)F)cn2)ccc1=O | cell-free assay | – | competition with immobilised ligand | 1 µM | remaining binding | 97% |
| CN(C)C1CCN(CC#Cc2nn(C3CCCC3)c3nc(NCc4ccccc4)ncc23)C1 (stereo not shown) | enzyme activity | inhibitor | FRET | 10 µM | inhibition | 10% |
| c1ccc(N2CCN(Cc3nc4ccccc4[nH]3)CC2)nc1 | binding | – | competition with immobilised ligand | 1 µM | remaining binding | 97% |
| CCN(CC)CCNC(=O)c1c(C)[nH]c(/C=C2\C(=O)Nc3ccc(F)cc32)c1C | enzyme activity | inhibitor | – | 0.3 µM | inhibition | 30% |
| O=C(NCCCC1CCCCC1)c1ccc(CNC(=O)c2cnn(-c3ccccc3)c2C(F)(F)F)cc1 | cell-free assay | – | competition with immobilised ligand | 0.1 µM | remaining binding | 96% |
| Cn1cncc1C1=CN(c2ncnc3[nH]cnc23)CCS1 | enzyme activity | inhibitor | radiometric | 2 µM | inhibition | 87.3% |
